Assay results from ChEMBL document CHEMBL1156597, “Structure-activity relationship of kahalalide F synthetic analogues” (J Med Chem, 2008).

How the values were obtained:
DU-145 = assay: Cytotoxicity against human DU145 cells after 48 hrs by SRB assay; format: functional, cell-based; conditions: Homo sapiens, DU-145, 48 h; for CC50: read-out: LC50 (the source's name)
Summary of the method: (§1)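 Cells grown in RPMI 1640 with 10% FBS and penicillin/streptomycin at 37 °C and 5% CO₂, trypsinized, then seeded at 5 × 10³/well. After 18 h drug-free attachment, samples in DMSO/EtOH/PBS (0.5:0.5:99) were added for 48 h continuous exposure. Cells were fixed with cold TCA (1 h, 4 °C) and stained with SRB (10 min). Tris-solubilized stain read at 490 nm. Triplicate wells, mean ± SD; GI₅₀ derived.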

LNCaP = assay: Cytotoxicity against human LNcaP cells after 48 hrs by SRB assay; format: functional; conditions: for CC50: read-out: LC50 (the source's name); summary of the method: as §1
[1] = Cytotoxicity against human IGROV cells after 48 hrs by SRB assay; format: functional; conditions: for CC50: read-out: LC50 (the source's name); summary of the method: as §1
[2] = Cytotoxicity against human IGROV-ET cells after 48 hrs by SRB assay; format: functional; conditions: for CC50: read-out: LC50 (the source's name); summary of the method: as §1
SK-BR-3 = assay: Cytotoxicity against human SKBR3 cells after 48 hrs by SRB assay; format: functional; conditions: SK-BR-3, 48 h; for GI50: read-out: GI50; for CC50: read-out: LC50 (the source's name); summary of the method: as §1
SK-MEL-28 = assay: Cytotoxicity against human SK-MEL-28 cells after 48 hrs by SRB assay; format: functional, cell-based; conditions: Homo sapiens, SK-MEL-28, 48 h; for CC50: read-out: LC50 (the source's name); summary of the method: as §1
A549 = assay: Cytotoxicity against human A549 cells after 48 hrs by SRB assay; format: functional, cell-based; conditions: Homo sapiens, A549, 48 h; summary of the method: as §1
PANC-1 = assay: Cytotoxicity against human PANC1 cells after 48 hrs by SRB assay; format: functional; conditions: PANC-1, 48 h; for CC50: read-out: LC50 (the source's name); summary of the method: as §1
HT-29 = assay: Cytotoxicity against human HT29 cells after 48 hrs by SRB assay; format: functional, cell-based; conditions: Homo sapiens, HT-29, 48 h; for CC50: read-out: LC50 (the source's name); summary of the method: as §1
LoVo [3] = assay: Cytotoxicity against human LoVo cells after 48 hrs by SRB assay; format: functional; conditions: for CC50: read-out: LC50 (the source's name)
LoVo [4] = assay: Cytotoxicity against human doxorubicin resistant LoVo cells after 48 hrs by SRB assay; format: functional; conditions: for CC50: read-out: LC50 (the source's name); summary of the method: as §1
HeLa = assay: Cytotoxicity against human HeLa cells after 48 hrs by SRB assay; format: functional; conditions: for CC50: read-out: LC50 (the source's name); summary of the method: as §1
[5] = Cytotoxicity against human HeLa-APL cells after 48 hrs by SRB assay; format: functional; summary of the method: as §1
K562 = assay: Cytotoxicity against human K562 cells after 48 hrs by SRB assay; format: functional; conditions: K562, 48 h; summary of the method: as §1

## C/C=C1\NC(=O)[C@H](Cc2c(F)c(F)c(F)c(F)c2F)NC(=O)[C@@H](C(C)C)NC(=O)[C@@H]([C@H](C)CC)NC(=O)[C@H](NC(=O)[C@H](NC(=O)[C@H](CCCN)NC(=O)[C@H]2CCCN2C(=O)[C@H](NC(=O)[C@@H](NC(=O)[C@@H](NC(=O)[C@H](NC(=O)CC[C@@H](C)CC)C(C)C)[C@@H](C)O)C(C)C)C(C)C)[C@H](C)CC)[C@H](C)OC(=O)[C@H](C(C)C)NC1=O
DU-145
  TGI: 1170 nM
  CC50: 1000 nM
DU-145; read-out: GI50
  GI50: 1370 nM
LNCaP
  GI50: 504 nM
  TGI: 681 nM
  CC50: 778 nM
[1]
  TGI: 1740 nM
  CC50: 1100 nM
[1]; read-out: GI50
  GI50: 2070 nM
[2]
  CC50: 1150 nM
SK-BR-3
  TGI: 492 nM
  GI50: 556 nM
  CC50: 435 nM
SK-MEL-28
  TGI: 1200 nM
  CC50: 1120 nM
SK-MEL-28; read-out: GI50
  GI50: 1280 nM
A549
  LC50: 1270 nM
  TGI: 1530 nM
A549; read-out: GI50
  GI50: 1850 nM
PANC-1
  GI50: 2110 nM
  TGI: 3420 nM
  CC50: 2810 nM
HT-29
  GI50: 1090 nM
  TGI: 1740 nM
  CC50: 256 nM
LoVo [3]
  GI50: 469 nM
  TGI: 426 nM
  CC50: 386 nM
LoVo [4]
  GI50: 496 nM
  TGI: 432 nM
  CC50: 374 nM
HeLa
  CC50: 1300 nM
[5]
  GI50: 1450 nM
  LC50 (concentration giving 50% net cell kill): 983 nM
  TGI: 1200 nM

## C/C=C1\NC(=O)[C@H](Cc2ccc(I)cc2)NC(=O)[C@@H](C(C)C)NC(=O)[C@@H]([C@H](C)CC)NC(=O)[C@H](NC(=O)[C@H](NC(=O)[C@H](CCCN)NC(=O)[C@H]2CCCN2C(=O)[C@H](NC(=O)[C@@H](NC(=O)[C@@H](NC(=O)[C@H](NC(=O)CC[C@@H](C)CC)C(C)C)[C@@H](C)O)C(C)C)C(C)C)[C@H](C)CC)[C@H](C)OC(=O)[C@H](C(C)C)NC1=O
DU-145
  GI50: 131 nM
  CC50: 117 nM
DU-145; read-out: GI50
  GI50: 148 nM
LNCaP
  GI50: 345 nM
  TGI: 512 nM
  CC50: 686 nM
[1]
  GI50: 394 nM
  CC50: 179 nM
[1]; read-out: GI50
  GI50: 670 nM
[2]
  GI50: 955 nM
  CC50: 776 nM
[2]; read-out: GI50
  GI50: 1190 nM
SK-BR-3
  TGI: 315 nM
  GI50: 305 nM
  CC50: 327 nM
SK-MEL-28
  GI50: 202 nM
  CC50: 354 nM
SK-MEL-28; read-out: GI50
  GI50: 160 nM
A549
  GI50: 203 nM
  LC50: 181 nM
A549; read-out: GI50
  GI50: 226 nM
PANC-1
  GI50: 1200 nM
  TGI: 1300 nM
  CC50: 1410 nM
HT-29
  GI50: 396 nM
  TGI: 407 nM
  CC50: 423 nM
LoVo [3]
  GI50: 365 nM
  TGI: 361 nM
  CC50: 358 nM
LoVo [4]
  GI50: 134 nM
  TGI: 183 nM
  CC50: 225 nM
HeLa
  CC50: 156 nM
[5]
  GI50: 313 nM
  LC50 (concentration giving 50% net cell kill): 605 nM
  TGI: 416 nM

## C/C=C1\NC(=O)[C@H](Cc2ccc([N+](=O)[O-])cc2)NC(=O)[C@@H](C(C)C)NC(=O)[C@@H]([C@H](C)CC)NC(=O)[C@H](NC(=O)[C@H](NC(=O)[C@H](CCCN)NC(=O)[C@H]2CCCN2C(=O)[C@H](NC(=O)[C@@H](NC(=O)[C@@H](NC(=O)[C@H](NC(=O)CC[C@@H](C)CC)C(C)C)[C@@H](C)O)C(C)C)C(C)C)[C@H](C)CC)[C@H](C)OC(=O)[C@H](C(C)C)NC1=O
DU-145
  TGI: 3640 nM
  CC50: 561 nM
DU-145; read-out: GI50
  GI50: 261 nM
LNCaP
  GI50: 482 nM
  TGI: 511 nM
  CC50: 669 nM
[1]
  GI50: 417 nM
  CC50: 197 nM
[1]; read-out: GI50
  GI50: 682 nM
[2]
  GI50: 811 nM
  CC50: 636 nM
[2]; read-out: GI50
  GI50: 1050 nM
SK-BR-3
  TGI: 406 nM
  GI50: 366 nM
  CC50: 451 nM
SK-MEL-28
  GI50: 235 nM
  CC50: 436 nM
SK-MEL-28; read-out: GI50
  GI50: 188 nM
A549
  GI50: 724 nM
  LC50: 891 nM
A549; read-out: GI50
  GI50: 562 nM
PANC-1
  GI50: 1290 nM
  TGI: 1430 nM
  CC50: 1580 nM
HT-29
  GI50: 419 nM
  TGI: 411 nM
  CC50: 409 nM
LoVo [3]
  GI50: 317 nM
  TGI: 314 nM
  CC50: 311 nM
LoVo [4]
  GI50: 90.4 nM
  TGI: 141 nM
  CC50: 209 nM
HeLa
  CC50: 185 nM
[5]
  GI50: 569 nM
  LC50 (concentration giving 50% net cell kill): 783 nM
  TGI: 700 nM

## C/C=C1\NC(=O)[C@H](Cc2ccc(F)cc2)NC(=O)[C@@H](C(C)C)NC(=O)[C@@H]([C@H](C)CC)NC(=O)[C@H](NC(=O)[C@H](NC(=O)[C@H](CCCN)NC(=O)[C@H]2CCCN2C(=O)[C@H](NC(=O)[C@@H](NC(=O)[C@@H](NC(=O)[C@H](NC(=O)CC[C@@H](C)CC)C(C)C)[C@@H](C)O)C(C)C)C(C)C)[C@H](C)CC)[C@H](C)OC(=O)[C@H](C(C)C)NC1=O
DU-145
  GI50: 893 nM
  CC50: 893 nM
DU-145; read-out: GI50
  GI50: 891 nM
LNCaP
  GI50: 514 nM
  TGI: 620 nM
  CC50: 747 nM
[1]
  GI50: 558 nM
  CC50: 381 nM
[1]; read-out: GI50
  GI50: 812 nM
[2]
  GI50: 791 nM
  CC50: 649 nM
[2]; read-out: GI50
  GI50: 971 nM
SK-BR-3
  TGI: 448 nM
  GI50: 519 nM
  CC50: 389 nM
SK-MEL-28
  GI50: 819 nM
  CC50: 953 nM
SK-MEL-28; read-out: GI50
  GI50: 699 nM
A549
  LC50: 1040 nM
  TGI: 1030 nM
A549; read-out: GI50
  GI50: 1010 nM
PANC-1
  GI50: 1460 nM
  TGI: 1530 nM
  CC50: 1580 nM
HT-29
  GI50: 452 nM
  TGI: 462 nM
  CC50: 479 nM
LoVo [3]
  GI50: 393 nM
  TGI: 361 nM
  CC50: 330 nM
LoVo [4]
  GI50: 413 nM
  TGI: 460 nM
  CC50: 512 nM
HeLa
  CC50: 2820 nM
[5]
  GI50: 737 nM
  LC50 (concentration giving 50% net cell kill): 837 nM
  TGI: 786 nM

## C/C=C1\NC(=O)[C@H](Cc2ccc(O)cc2)NC(=O)[C@@H](C(C)C)NC(=O)[C@@H]([C@H](C)CC)NC(=O)[C@H](NC(=O)[C@H](NC(=O)[C@H](CCCN)NC(=O)[C@H]2CCCN2C(=O)[C@H](NC(=O)[C@@H](NC(=O)[C@@H](NC(=O)[C@H](NC(=O)CC[C@@H](C)CC)C(C)C)[C@@H](C)O)C(C)C)C(C)C)[C@H](C)CC)[C@H](C)OC(=O)[C@H](C(C)C)NC1=O
DU-145
  CC50: 1930 nM
[1]
  CC50: 970 nM
[2]
  CC50: 1000 nM
SK-BR-3
  CC50: 184 nM
SK-MEL-28
  TGI: 3820 nM
  CC50: 2100 nM
SK-MEL-28; read-out: GI50
  GI50: 2370 nM
A549
  LC50: 1840 nM
K562
  GI50: 4920 nM
  TGI: 4300 nM
K562; read-out: LC50 (the source's name)
  CC50: 2700 nM
PANC-1
  CC50: 2020 nM
HT-29
  CC50: 748 nM
LoVo [3]
  GI50: 1830 nM
  TGI: 2310 nM
  CC50: 2690 nM
LoVo [4]
  GI50: 1030 nM
  TGI: 1720 nM
  CC50: 2170 nM
HeLa
  GI50: 3620 nM
  TGI: 4340 nM
  CC50: 2100 nM
[5]
  LC50 (concentration giving 50% net cell kill): 1980 nM
